Values after ≈ are worked out from the molar mass of the structure shown.
Columns and labels:
Pseudomonas aeruginosa [1] = test: Antibacterial activity against Pseudomonas aeruginosa PAO1 assessed as growth inhibition after 18 to 20 hrs by broth microdilution assay; assay type: functional; conditions: time 18-20 hrs
Method in brief: (§1)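 Overnight LB-agar colonies suspended to OD600 0.08–0.13, diluted 1:100; final inoculum 5 × 10^5 CFU/mL. 37 °C, 18–20 h, humid. MIC = lowest concentration without visible growth; range from at least three independent experiments.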

Pseudomonas aeruginosa [2] = test: Antibacterial activity against Pseudomonas aeruginosa PA14 harboring LecB deletion mutant assessed as growth inhibition after 18 to 20 hrs by broth microdilution assay; assay type: functional; conditions: time 18-20 hrs; method in brief: as §1
[3] = Inhibition of Pseudomonas aeruginosa ATCC 33347 LecA expressed in Escherichia coli BL21(DE3) cells incubated for 30 to 60 mins by (N-(fluorescein-5-yl)-N'-(beta-D-(m-aminophenyl)-galactopyranosyl)thiocarbamide) reporter based fluorescence polarization assay
Method in brief: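 LecA at 40 μM with 20 nM fluorescein-galactoside reporter in TBS/Ca. Test compound serial dilutions in 30% DMSO co-solvent, triplicate. Incubation 30–60 min at room temperature, then fluorescence polarization read (ex 485, em 535 nm), blank-corrected for LecA alone. Four-parameter fit with plateaus fixed by the p-nitrophenyl β-D-galactoside control. At least three independent plates.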

Pseudomonas aeruginosa [4] = test: Antibacterial activity against Pseudomonas aeruginosa PA14 assessed as growth inhibition after 18 to 20 hrs in presence of PMBN by broth microdilution assay; assay type: functional; conditions: time 18-20 hrs
Method in brief: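 Cation-supplemented Mueller-Hinton broth II; final inoculum 5 × 10^5 CFU/mL. Incubated at 37 °C for 18–20 h. MIC read visually as the lowest concentration without growth; at least three independent experiments.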

Staphylococcus carnosus = test: Antibacterial activity against Staphylococcus carnosus DSM 20501 assessed as growth inhibition after 18 to 20 hrs by broth microdilution assay; assay type: functional; conditions: time 18-20 hrs; method in brief: as §1
Escherichia coli [5] = test: Antibacterial activity against Escherichia coli K-12 MG1655 assessed as growth inhibition after 18 to 20 hrs by broth microdilution assay; assay type: functional; conditions: time 18-20 hrs; method in brief: as §1
Pseudomonas aeruginosa [6] = test: Antibacterial activity against Pseudomonas aeruginosa PA14 assessed as growth inhibition after 18 to 20 hrs by broth microdilution assay; assay type: functional; conditions: time 18-20 hrs; method in brief: as §1
Pseudomonas aeruginosa [7] = test: Antibacterial activity against Pseudomonas aeruginosa PAO1 assessed as growth inhibition after 18 to 20 hrs in presence of PMBN by broth microdilution assay; assay type: functional; conditions: time 18-20 hrs
Method in brief: (§2)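 Broth microdilution per EUCAST guidelines in Müller-Hinton broth II (Ca2+/Mg2+ supplemented, pH 7.3). Colonies from overnight LB-agar plates were suspended to OD600 0.08–0.13, diluted 1:100, final inoculum 5 × 10^5 CFU/mL. PMBN at 2 μg/mL was added to the inoculum where indicated. Incubation 37 °C, 18–20 h. MIC was the lowest concentration with no visible growth. At least three independent experiments.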

Pseudomonas aeruginosa [8] = test: Antibacterial activity against Pseudomonas aeruginosa PA14 harboring LecA deletion mutant assessed as growth inhibition after 18 to 20 hrs by broth microdilution assay; assay type: functional; conditions: time 18-20 hrs; method in brief: as §1
Pseudomonas aeruginosa [9] = test: Potency index ratio of pNP-beta-D-Gal IC50 to test compound IC50 for Inhibition of Pseudomonas aeruginosa ATCC 33347 LecA expressed in Escherichia coli BL21(DE3) cells
Pseudomonas aeruginosa [10] = test: Potency index ratio of Me-alpha-D-Gal IC50 to test compound IC50 for Inhibition of Pseudomonas aeruginosa ATCC 33347 LecA expressed in Escherichia coli BL21(DE3) cells
Escherichia coli [11] = test: Antibacterial activity against Escherichia coli DSM 1116 assessed as growth inhibition after 18 to 20 hrs by broth microdilution assay; assay type: functional; conditions: time 18-20 hrs
Method in brief: as §2, with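 “7.3). Test range 128 to 0.125 μg/mL, from DMSO stocks.” for “7.3).”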

[12] = Inhibition of Pseudomonas aeruginosa PA14 LecB expressed in Escherichia coli BL21(DE3) cells incubated for 4 to 8 hrs by (N-(fluorescein-5-yl)-N'-(alpha-L-fucopyranosyl ethylene)thiocarbamide) reporter based fluorescence polarization assay
[13] = Inhibition of Pseudomonas aeruginosa PAO1 LecB expressed in Escherichia coli BL21(DE3) cells incubated for 4 to 8 hrs by (N-(fluorescein-5-yl)-N'-(alpha-L-fucopyranosyl ethylene)thiocarbamide) reporter based fluorescence polarization assay
[14] = Half life in human plasma at 40 uM measured up to 150 mins by LC-MS/MS analysis; assay type: ADME, cell-free
[15] = Cytotoxicity against human A549 cells assessed as growth inhibition at 100 uM after 48 hrs by MTT assay relative to control; assay type: cell-based; conditions: read-out: GI
Method in brief: (§3)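 MTT assay: HEK293 or A549 cells seeded at 2 × 10^5 per well. Compounds (final DMSO 1%) were added 24 h after seeding. Living cell mass was read after 48 h.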

[16] = Clearance in mouse liver microsomes; assay type: ADME, Microsome
[17] = Protein binding in human plasma at 1 uM measured up to 6 hrs by LC-MS/MS analysis; assay type: ADME, cell-free
Method in brief: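 Rapid equilibrium dialysis: human plasma diluted with PBS pH 7.4 on one side, PBS on the other, compound at 1 μM final. Shaken at 37 °C for 6 h. Sampled at 0, 5 and 6 h and quantified by LC-MS/MS. Binding calculated from the concentration difference between chambers. Warfarin as control.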

[18] = Clearance in human liver microsomes; assay type: ADME, Microsome
[19] = Cytotoxicity against HEK293 cells assessed as growth inhibition at 100 uM after 48 hrs by MTT assay relative to control; assay type: cell-based; conditions: human, read-out: GI; method in brief: as §3
DNA gyrase = DNA gyrase (Escherichia coli, UniProt P0AES4+P0AES6); test: Inhibition of Escherichia coli DNA gyrase using relaxed PBR322 plasmid DNA as substrate incubated for 30 mins by ethidium bromide staining based agarose gel electrophoresis method; assay type: protein-complex assay
Method in brief: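 E. coli gyrase supercoiling kit. Relaxed pBR322 plus 1 U gyrase per reaction, compound serially diluted in 5% DMSO; 30 min at 37 °C. Stopped with STE buffer and CHCl3/isoamyl alcohol; 1% agarose gel, ethidium bromide stain. Supercoiled band intensity fitted with a four-parameter model, bottom fixed at 0, for IC50; at least three experiments.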

SMILES	MIC (Pseudomonas aeruginosa [1])	MIC (Pseudomonas aeruginosa [2])	IC50 [3]	MIC (Pseudomonas aeruginosa [4])	MIC (Staphylococcus carnosus)	MIC (Escherichia coli [5])	MIC (Pseudomonas aeruginosa [6])	MIC (Pseudomonas aeruginosa [7])	MIC (Pseudomonas aeruginosa [8])	MIC (Escherichia coli [11])	also measured
O=C(Cn1cc(CCN2CCN(c3cc4c(cc3F)c(=O)c(C(=O)O)cn4C3CC3)CC2)nn1)Nc1ccc(S[C@@H]2O[C@H](CO)[C@H](O)[C@H](O)[C@H]2O)cc1	> 64 µg/mL	≥ 64 µg/mL	21.6 µM	16 µg/mL	64 µg/mL (≈ 84.9 µM)	8 µg/mL (≈ 10.6 µM)	≥ 64 µg/mL	32 µg/mL	≥ 64 µg/mL		
[N-]=[N+]=NCCC(=O)Nc1ccc(S[C@@H]2O[C@H](CO)[C@H](O)[C@H](O)[C@H]2O)cc1			30.9 µM								Ratio IC50 (Pseudomonas aeruginosa [9]): < 2; Ratio IC50 (Pseudomonas aeruginosa [10]): < 3
O=C(CCCn1cc(CN2CCN(c3cc4c(cc3F)c(=O)c(C(=O)O)cn4C3CC3)CC2)nn1)Nc1ccc(S[C@@H]2O[C@H](CO)[C@H](O)[C@H](O)[C@H]2O)cc1	16 µg/mL (≈ 20.8 µM)	8 µg/mL (≈ 10.4 µM)	27.3 µM	4 µg/mL		1 µg/mL (≈ 1.3 µM)	8 µg/mL (≈ 10.4 µM)	4 µg/mL	8 µg/mL (≈ 10.4 µM)	2 µg/mL (≈ 2.6 µM)	
O=[N+]([O-])c1ccc(O[C@@H]2O[C@H](CO)[C@H](O)[C@H](O)[C@H]2O)cc1			52.7 µM								
O=C(CCCCn1cc(CN2CCN(c3cc4c(cc3F)c(=O)c(C(=O)O)cn4C3CC3)CC2)nn1)Nc1ccc(S[C@@H]2O[C@H](CO)[C@H](O)[C@H](O)[C@H]2O)cc1	32 µg/mL (≈ 40.9 µM)		28.3 µM	2 µg/mL		2 µg/mL (≈ 2.56 µM)		8 µg/mL		4 µg/mL (≈ 5.12 µM)	
O=C(CCCCn1cc(CCN2CCN(c3cc4c(cc3F)c(=O)c(C(=O)O)cn4C3CC3)CC2)nn1)Nc1ccc(S[C@@H]2O[C@H](CO)[C@H](O)[C@H](O)[C@H]2O)cc1	> 64 µg/mL	> 64 µg/mL	26.2 µM	32 µg/mL	≥ 64 µg/mL	16 µg/mL (≈ 20.1 µM)	> 64 µg/mL	32 µg/mL	> 64 µg/mL	4 µg/mL (≈ 5.03 µM)	
C[C@@H]1O[C@H](CNS(=O)(=O)c2ccc(CCN=[N+]=[N-])s2)[C@@H](O)[C@H](O)[C@@H]1O											IC50 [12]: 1.87 µM; IC50 [13]: 3.91 µM
O=C(CCn1cc(CN2CCN(c3cc4c(cc3F)c(=O)c(C(=O)O)cn4C3CC3)CC2)nn1)Nc1ccc(S[C@@H]2O[C@H](CO)[C@H](O)[C@H](O)[C@H]2O)cc1	16 µg/mL (≈ 21.2 µM)	8 µg/mL (≈ 10.6 µM)	32.2 µM	8 µg/mL	32 µg/mL (≈ 42.5 µM)	2 µg/mL (≈ 2.65 µM)	8 µg/mL (≈ 10.6 µM)	4 µg/mL	8 µg/mL (≈ 10.6 µM)		
C[C@@H]1O[C@H](CNS(=O)(=O)c2ccc(CCn3cc(CCN4CCN(c5cc6c(cc5F)c(=O)c(C(=O)O)cn6C5CC5)CC4)nn3)s2)[C@@H](O)[C@H](O)[C@@H]1O				64 µg/mL	≥ 64 µg/mL	16 µg/mL (≈ 20.6 µM)		≥ 64 µg/mL		32 µg/mL (≈ 41.2 µM)	IC50 [12]: 1 µM; IC50 [13]: 2.53 µM
[N-]=[N+]=NCCCCC(=O)Nc1ccc(S[C@@H]2O[C@H](CO)[C@H](O)[C@H](O)[C@H]2O)cc1			29.9 µM								Ratio IC50 (Pseudomonas aeruginosa [9]): < 2; Ratio IC50 (Pseudomonas aeruginosa [10]): < 3
[N-]=[N+]=NCC(=O)Nc1ccc(S[C@@H]2O[C@H](CO)[C@H](O)[C@H](O)[C@H]2O)cc1			31.7 µM								Ratio IC50 (Pseudomonas aeruginosa [9]): < 2; Ratio IC50 (Pseudomonas aeruginosa [10]): < 3
O=C(CCCn1cc(CCN2CCN(c3cc4c(cc3F)c(=O)c(C(=O)O)cn4C3CC3)CC2)nn1)Nc1ccc(S[C@@H]2O[C@H](CO)[C@H](O)[C@H](O)[C@H]2O)cc1	> 64 µg/mL	> 64 µg/mL	29.3 µM	32 µg/mL	64 µg/mL (≈ 81.9 µM)	16 µg/mL (≈ 20.5 µM)	> 64 µg/mL	32 µg/mL	> 64 µg/mL	4 µg/mL (≈ 5.12 µM)	
[N-]=[N+]=NCCCC(=O)Nc1ccc(S[C@@H]2O[C@H](CO)[C@H](O)[C@H](O)[C@H]2O)cc1			31.1 µM								Ratio IC50 (Pseudomonas aeruginosa [9]): < 2; Ratio IC50 (Pseudomonas aeruginosa [10]): < 3
CO[C@H]1O[C@H](CO)[C@H](O)[C@H](O)[C@H]1O			71.7 µM								
C[C@@H]1O[C@H](CNS(=O)(=O)c2ccc(CCn3cc(CN4CCN(c5cc6c(cc5F)c(=O)c(C(=O)O)cn6C5CC5)CC4)nn3)s2)[C@@H](O)[C@H](O)[C@@H]1O	≥ 64 µg/mL	64 µg/mL (≈ 84 µM)		64 µg/mL	≥ 64 µg/mL	8 µg/mL (≈ 10.5 µM)	64 µg/mL (≈ 84 µM)	32 µg/mL	≥ 64 µg/mL	16 µg/mL (≈ 21 µM)	half-life at […], 40 µM [14]: > 2.5 h; inhibition at 48 h, 100 µM [15]: -9%; IC50 [12]: 2.24 µM; microsomal CLint [16]: 10 µL/min/mg; PPB [17]: 75%; microsomal CLint [18]: 15 µL/min/mg; inhibition at 48 h, 100 µM [19]: 11%; IC50 [13]: 2.37 µM
O=C(CCn1cc(CCN2CCN(c3cc4c(cc3F)c(=O)c(C(=O)O)cn4C3CC3)CC2)nn1)Nc1ccc(S[C@@H]2O[C@H](CO)[C@H](O)[C@H](O)[C@H]2O)cc1	> 64 µg/mL	> 64 µg/mL	28 µM	32 µg/mL	> 64 µg/mL	16 µg/mL (≈ 20.8 µM)	> 64 µg/mL	32 µg/mL	> 64 µg/mL		
C#CCN1CCN(c2cc3c(cc2F)c(=O)c(C(=O)O)cn3C2CC2)CC1	4 µg/mL (≈ 10.8 µM)			0.025 µg/mL			2 µg/mL (≈ 5.41 µM)	1 µg/mL			IC50 (DNA gyrase): 0.7 µM
O=C(Cn1cc(CN2CCN(c3cc4c(cc3F)c(=O)c(C(=O)O)cn4C3CC3)CC2)nn1)Nc1ccc(S[C@@H]2O[C@H](CO)[C@H](O)[C@H](O)[C@H]2O)cc1	16 µg/mL (≈ 21.6 µM)		30.4 µM	4 µg/mL	32 µg/mL (≈ 43.3 µM)	2 µg/mL (≈ 2.7 µM)		4 µg/mL			half-life at […], 40 µM [14]: > 2.5 h; inhibition at 48 h, 100 µM [15]: 5%; microsomal CLint [16]: 10 µL/min/mg; PPB [17]: 69%; microsomal CLint [18]: 10 µL/min/mg; inhibition at 48 h, 100 µM [19]: 8%
O=C(O)c1cn(C2CC2)c2cc(N3CCNCC3)c(F)cc2c1=O [CIPROFLOXACIN]		0.05 µg/mL (≈ 0.151 µM)			< 0.125 µg/mL	< 0.125 µg/mL			0.05 µg/mL (≈ 0.151 µM)	< 0.125 µg/mL	inhibition at 48 h, 100 µM [15]: 18%; inhibition at 48 h, 100 µM [19]: 48%

From ChEMBL document CHEMBL4673246, “Directing Drugs to Bugs: Antibiotic-Carbohydrate Conjugates Targeting Biofilm-Associated Lectins of Pseudomonas aeruginosa” (J Med Chem, 2020)
